For assay [1], the target named is Anamorsin (Homo sapiens) (UniProt Q6FI81). As to the kind of experiment: Inhibition of recombinant purified CIAPIN1 (unknown origin) assessed as covalent adduct formation at 10 molar equivalents incubated for 2 hrs by electrospray MS analysis. Summed up:
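His-tagged full-length human CIAPIN1 (AA1-312, C-terminal 7x His/TEV, 27 µM) incubated with 10 molar equivalents of compound (270 µM) in PBS for 2 h at room temperature, then analysed intact by ES-MS.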

The target in assay [2] is T1, Ubiquitin carboxyl-terminal hydrolase 28 (Homo sapiens) (UniProt Q96RU2).
T1 sequence (whole entry): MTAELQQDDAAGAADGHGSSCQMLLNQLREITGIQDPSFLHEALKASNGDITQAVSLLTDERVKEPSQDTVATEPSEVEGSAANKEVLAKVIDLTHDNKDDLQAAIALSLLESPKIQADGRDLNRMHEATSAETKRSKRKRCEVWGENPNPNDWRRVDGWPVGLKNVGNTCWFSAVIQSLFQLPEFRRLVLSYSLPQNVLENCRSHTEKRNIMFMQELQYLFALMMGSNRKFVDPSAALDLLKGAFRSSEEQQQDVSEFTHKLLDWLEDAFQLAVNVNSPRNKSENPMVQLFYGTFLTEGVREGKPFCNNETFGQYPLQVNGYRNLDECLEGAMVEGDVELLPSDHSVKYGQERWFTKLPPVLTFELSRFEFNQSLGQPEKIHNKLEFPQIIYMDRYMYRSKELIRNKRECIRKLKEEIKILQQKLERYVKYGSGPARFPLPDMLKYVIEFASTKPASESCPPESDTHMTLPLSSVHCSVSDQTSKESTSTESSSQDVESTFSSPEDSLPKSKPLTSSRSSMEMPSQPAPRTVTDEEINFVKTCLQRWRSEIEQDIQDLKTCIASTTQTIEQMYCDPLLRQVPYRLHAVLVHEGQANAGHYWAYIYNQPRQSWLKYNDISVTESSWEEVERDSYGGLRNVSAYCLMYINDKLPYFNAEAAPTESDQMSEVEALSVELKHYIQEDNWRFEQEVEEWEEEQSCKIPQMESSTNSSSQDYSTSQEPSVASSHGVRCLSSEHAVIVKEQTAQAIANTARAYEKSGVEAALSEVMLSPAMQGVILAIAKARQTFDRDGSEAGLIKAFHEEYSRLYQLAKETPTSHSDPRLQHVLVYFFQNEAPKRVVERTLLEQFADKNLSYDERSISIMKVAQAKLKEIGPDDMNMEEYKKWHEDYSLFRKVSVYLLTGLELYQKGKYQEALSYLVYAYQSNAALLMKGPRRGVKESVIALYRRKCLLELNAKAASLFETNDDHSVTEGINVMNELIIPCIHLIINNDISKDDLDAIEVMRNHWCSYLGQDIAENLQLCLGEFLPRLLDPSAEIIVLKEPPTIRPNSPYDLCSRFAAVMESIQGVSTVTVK
As to the kind of experiment: Inhibition of USP28 in human HeLa cell extracts assessed as inhibition of HA-Ub-C2Br probe labeling at 1 to 100 uM incubated for 30 mins by immunoblot analysis. In kind it is cell-free. For orientation: In western blotting, separated proteins are transferred to a membrane and probed.

Assay [3] has as its target Anamorsin (Homo sapiens) (UniProt Q6FI81). As to the kind of experiment: Inhibition of CIAPIN1 in human KMS11 cells assessed as induction of protein aggregation at 100 nM incubated for 1 hr by immunoblot analysis. In kind it is cell-based.
The target of assay [4] is T1, Ubiquitin carboxyl-terminal hydrolase 28 (Homo sapiens). The assay is described as follows: Covalent binding affinity to USP28 in human U2OS cells at 20 uM using probe-1 by ABPP analysis. In kind it is cell-based. The method in brief:
(§1)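 U2OS cells pre-incubated 30 min with competitor (0, 5 or 20 µM), then 5 µM probe 1 for 1 h, in triplicate. Lysates in Triton/SDS buffer mixed with heavy R10K8-labelled probe-treated spike, CuAAC-tagged, NeutrAvidin-enriched, reduced, alkylated, trypsin-digested overnight at 37 °C, LC-MS/MS. Log2(L/H) ratios median-normalised and expressed relative to the no-inhibitor condition.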

Assay [5] deals with Anamorsin (Homo sapiens) (UniProt Q6FI81). The assay is described as follows: Inhibition of recombinant purified CIAPIN1 (unknown origin) assessed as accumulation of protein aggregates at 0.1 to 1.6 uM incubated for 1 to 6 hrs by size exclusion chromatography.
The target is the same in assay [6]. The assay is described as follows: Inhibition of recombinant purified CIAPIN1 (unknown origin) assessed as covalent modification of cysteine residues incubated for 30 mins LC-MS/MS analysis.
For assay [7] the target is unchanged. The assay is described as follows: Covalent binding affinity to CIAPIN1 in human U2OS cells at 20 uM using probe-1 by ABPP analysis. In kind it is cell-based. The method in brief: as §1
For assay [8], the system named is HeLa. As to the kind of experiment: Inhibition of deubiquitinase in human HeLa cell extracts assessed as inhibition of HA-Ub-C2Br probe labeling at 1 to 100 uM incubated for 30 mins by immunoblot analysis. In kind it is cell-free.
Assay [9] addresses Anamorsin (Homo sapiens) (UniProt Q6FI81). The assay is described as follows: Inhibition of CIAPIN1 in human KMS11 crude cell extracts assessed as induction of formation of high molecular weight complexes with CIAPIN1 at 20 uM incubated for 2 hrs in presence of GSH by immunoblot analysis.
In the next assay the test system is U2OS. As to the kind of experiment: Cytotoxicity in human U2OS cells assessed as reduction in cell viability incubated for 72 hrs Cell-titer Glo reagent based assay. In kind it is functional. The method in brief: (§2)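 KMS11 (RPMI, seeded 25,000/well) or U2OS (DMEM, 10,000/well, adhered overnight) given varying concentrations, 72 h, biological triplicates, DMSO and bortezomib controls. CellTiter Glo luminescence; EC50 by dose-response fit.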

For assay [10], the target named is Anamorsin (Homo sapiens) (UniProt Q6FI81). The assay is described as follows: Inhibition of recombinant purified CIAPIN1 (unknown origin) assessed as disruption of intra-chain disulfide bond in unmodified peptide containing Cys249.
For assay [11], the system named is KMS-11. The assay is described as follows: Cytotoxicity in human KMS11 cells assessed as reduction in cell viability incubated for 72 hrs Cell-titer Glo reagent based assay. In kind it is functional. Particulars: KMS-11, 72 h. The method in brief: as §2
For assay [12], the system named is KMS-11. As to the kind of experiment: Cytotoxicity in human KMS11 cells assessed as reduction in cell viability at 1 to 10 uM incubated for 16 hrs in presence of GSH by Alamar blue assay. In kind it is functional, cell-based. The method in brief:
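KMS11 seeded at 80,000/well, treated with 1 or 10 µM compound with or without 1 mM GSH for 16 h, 6 biological replicates. Alamar blue fluorescence read at 560/590 nm, normalised to DMSO control.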
(Alamar Blue is a resazurin reagent that responds to reducing activity.)

In assay [13] the target is Ubiquitin carboxyl-terminal hydrolase 14 (Homo sapiens) (UniProt P54578). The assay is described as follows: Covalent binding affinity to USP14 in human U2OS cells at 20 uM using probe-1 by ABPP analysis. In kind it is cell-based. The method in brief:
as §1

Assay [14] deals with Anamorsin (Homo sapiens) (UniProt Q6FI81). As to the kind of experiment: Inhibition of recombinant purified CIAPIN1 (unknown origin) assessed as increase in high molecular weight CIAPIN1 complexes at 1 to 10 molar equivalent 1 by SDS-PAGE and Coomassie Blue staining based method. The method in brief:
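Recombinant CIAPIN1 (1 mg/mL) incubated with DMSO (0.16%) or compound at 1x, 2x, 5x or 10x molar excess, 30 min at 4 °C. Resolved by SDS-PAGE with Coomassie staining.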

The target is the same in assay [15]. The assay is described as follows: Inhibition of CIAPIN1 in human KMS11 cells assessed as induction of high molecular weight complex formation at 100 nM incubated for 6 hrs by immunoblot analysis. In kind it is cell-based.
For assay [16] the target is unchanged. The assay is described as follows: Inhibition of CIAPIN1 in human KMS11 cells assessed as deletion of depletion of stable CIAPIN1 levels at 100 nM incubated for 6 hrs by immunoblot analysis. In kind it is cell-based.
Assay [17] shares this target. As to the kind of experiment: Inhibition of CIAPIN1 in human KMS11 crude cell extracts assessed as induction of formation of high molecular weight complexes with CIAPIN1 at 20 uM incubated for 2 hrs by immunoblot analysis.
In assay [18] the target is T2, Ubiquitin carboxyl-terminal hydrolase isozyme L5 (Homo sapiens) (UniProt Q9Y5K5).
T2 sequence (whole entry): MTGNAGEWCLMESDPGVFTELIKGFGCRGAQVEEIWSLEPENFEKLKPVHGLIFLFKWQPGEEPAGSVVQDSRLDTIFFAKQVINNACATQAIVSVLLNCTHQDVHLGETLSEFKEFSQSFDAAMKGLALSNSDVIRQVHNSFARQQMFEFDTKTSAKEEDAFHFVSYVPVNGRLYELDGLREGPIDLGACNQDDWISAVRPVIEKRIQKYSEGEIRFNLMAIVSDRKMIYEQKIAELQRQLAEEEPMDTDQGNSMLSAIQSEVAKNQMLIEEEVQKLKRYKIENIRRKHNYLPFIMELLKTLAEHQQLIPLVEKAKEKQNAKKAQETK
The assay is described as follows: Covalent binding affinity to UCH-37 in human U2OS cells at 20 uM using probe-1 by ABPP analysis. In kind it is cell-based. The method in brief: as §1

For assay [19], the system named is HeLa. As to the kind of experiment: Inhibition of deubiquitinase in human HeLa cell extracts assessed as induction of accumulation of high molecular weight mTOR proteins at 1 uM incubated for 2 hrs by immunoblot analysis. In kind it is cell-free.

Molecules are shown by their SMILES. pEC50: −log10 of the molar value. Activity calls are given as the source filed them. The rule behind the calls is not given here.

Sequence of Anamorsin (Homo sapiens) (Q6FI81 whole entry, the tested form may be a part): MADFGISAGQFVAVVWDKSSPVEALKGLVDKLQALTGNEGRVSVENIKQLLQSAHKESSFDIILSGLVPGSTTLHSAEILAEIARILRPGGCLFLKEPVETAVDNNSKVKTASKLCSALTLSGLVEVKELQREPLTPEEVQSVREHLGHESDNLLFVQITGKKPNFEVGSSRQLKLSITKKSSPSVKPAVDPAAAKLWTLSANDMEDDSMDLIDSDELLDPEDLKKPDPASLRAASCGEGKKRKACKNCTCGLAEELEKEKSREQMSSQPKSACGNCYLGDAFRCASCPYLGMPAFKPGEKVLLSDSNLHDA
Sequence of Ubiquitin carboxyl-terminal hydrolase 14 (Homo sapiens) (P54578 whole entry): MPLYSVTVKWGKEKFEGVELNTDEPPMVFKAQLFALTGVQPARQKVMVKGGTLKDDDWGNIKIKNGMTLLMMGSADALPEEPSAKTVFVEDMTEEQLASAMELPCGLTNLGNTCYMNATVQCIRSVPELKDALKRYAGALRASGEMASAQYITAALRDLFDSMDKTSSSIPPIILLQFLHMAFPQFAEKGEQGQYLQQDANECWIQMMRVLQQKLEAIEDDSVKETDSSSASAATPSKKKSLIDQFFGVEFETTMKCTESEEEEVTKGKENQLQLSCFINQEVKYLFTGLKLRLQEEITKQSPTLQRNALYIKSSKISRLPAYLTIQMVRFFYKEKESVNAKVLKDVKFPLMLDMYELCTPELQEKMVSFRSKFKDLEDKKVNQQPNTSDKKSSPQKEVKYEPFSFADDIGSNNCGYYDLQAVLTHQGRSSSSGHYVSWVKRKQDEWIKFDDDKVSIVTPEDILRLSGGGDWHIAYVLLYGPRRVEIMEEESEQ

As usually defined, the pEC50 is the negative decadic logarithm of the EC50, by convention in mol/L. For `C=CC(=O)N1CC/C(=C\c2ccc(F)c([N+](=O)[O-])c2)C(=O)/C(=C/c2ccc(F)c([N+](=O)[O-])c2)C1`, the inhibition entry (on Anamorsin (Homo sapiens) [1]; in assay [2]; on Anamorsin (Homo sapiens) [3]; at Anamorsin (Homo sapiens) [5]; on Anamorsin (Homo sapiens) [6]; in the assay on HeLa [8]) was “Active” in each case. Besides, the inhibition entry on Anamorsin (Homo sapiens) [10], on Anamorsin (Homo sapiens) [14], at Anamorsin (Homo sapiens) [15], at Anamorsin (Homo sapiens) [16] and at Anamorsin (Homo sapiens) [17] was “Active” in each case. The result (in assay [4]; with KMS-11 [12]; in assay [13]; in [18]) was inactive. Moreover, at Anamorsin (Homo sapiens) [7], the outcome was Active. Further, the inhibition result at Anamorsin (Homo sapiens) [9] is “inactive”. Moreover, the results for the pEC50 with U2OS and with KMS-11 [11] were 7.01 and 7.37, respectively.

As for `C#CCC(=O)N1CC/C(=C\c2ccc(F)c([N+](=O)[O-])c2)C(=O)/C(=C/c2ccc(F)c([N+](=O)[O-])c2)C1`, the pEC50 was 7.09 in the assay on U2OS and 7.34 in the assay on KMS-11 [11].

`COc1cc(/C=C/C(=O)CC(=O)/C=C/c2ccc(O)c(OC)c2)ccc1O`: the inhibition result in the assay on HeLa [19] is “Active”.

Values taken from ChEMBL document CHEMBL4354861, “Re-Evaluating the Mechanism of Action of α,β-Unsaturated Carbonyl DUB Inhibitors b-AP15 and VLX1570: A Paradigmatic Example of Unspecific Protein Cross-linking with Michael Acceptor Motif-Containing Drugs” (J Med Chem, 2020).
